Laboratory results from ChEMBL document CHEMBL3272283, “Contraceptive agents from cycloaddition reactions of diarylcyclopropenones and diarylthiirene 1, 1-dioxides” (J Med Chem, 1976).
Active and inactive are the calls of the source. No cut-off for these calls is given here.

Tests used:
[1] = tested on: Rattus norvegicus; experiment: Antifertility activity in 1 to 9 days pregnancy Charles River CD rat assessed as reduction in number of viable fetuses at 25 mg/kg, po; assay type: functional
In short: (§1)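 Adult females (rats: Charles River CD; hamsters: Lakeview LAK/LVG-SVR) kept under reversed light (dark 6 a.m.-6 p.m.). Caged with proven-fertile males at 9:00 a.m.; plug or vaginal sperm at 3:00 p.m. marked day 0. Oral dosing generally days 1-9, groups of five; killed day 11. Living fetuses, resorptions and implantation sites counted against controls. Score by % fewer viable fetuses: A <24%, +1 25-49%, +2 50-74%, +3 75-99%, +4 none living.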

[2] = tested on: Rattus norvegicus; experiment: Antifertility activity in 1 to 9 days pregnancy Charles River CD rat assessed as abortion of implanted embryos at 25 mg/kg, po qd for 9 days; assay type: functional, organism-based; parameters: dose 25 mg/kg; in short: as §1
[3] = tested on: Rattus norvegicus; experiment: Antifertility activity in 1 to 9 days pregnancy Charles River CD rat assessed as reduction in number of viable fetuses at 5 mg/kg, po; assay type: functional; in short: as §1
[4] = tested on: Hamster; experiment: Antifertility activity in 1 to 9 days pregnancy hamster assessed as reduction in number of viable fetuses at 50 mg/kg, po; assay type: functional, Cricetinae; in short: as §1
[5] = species: Rattus norvegicus; experiment: Antiestrogenic activity in rat; assay type: functional, organism-based
[6] = species: Rattus norvegicus; experiment: Estrogenic activity in adult ovariectomized rat assessed as induction of uterine growth; assay type: functional, organism-based
[7] = species: Rattus norvegicus; experiment: Estrogenic activity in adult ovariectomized rat assessed as induction of vaginal opening and cornification; assay type: functional, organism-based
[8] = tested on: Hamster; experiment: Uterotrophic activity in hamster; assay type: functional, organism-based; settings: Cricetinae; Uterus
[9] = tested on: Rhesus monkey; experiment: Toxicity in rhesus monkey up to 800 mg/kg, po; assay type: organism-based, Macaca mulatta; parameters: dose 800 mg/kg, route oral; settings: in vivo
[10] = tested on: Hamster; experiment: Antifertility activity in 1 to 9 days pregnancy hamster assessed as reduction in number of viable fetuses at 10 mg/kg, po; assay type: functional, Cricetinae; in short: as §1
[11] = species: Rattus norvegicus; experiment: Estrogenic activity in immature rat assessed as induction of vaginal opening; assay type: functional, organism-based
[12] = species: Oryctolagus cuniculus; experiment: Estrogenic activity in immature rabbit uterus assessed as Clauberg progestational response; assay type: functional, tissue-based
[13] = species: Canis familiaris; experiment: Effect on mating behavior in spayed dog; settings: Canis lupus familiaris
[14] = species: Rattus norvegicus; experiment: Estrogenic activity in rat assessed as increase of uterine weight; assay type: functional, organism-based
[15] = tested on: Rattus norvegicus; experiment: Antideciduomal activity in pseudopregnant rat administered once in weekly; assay type: functional, organism-based
[16] = species: Rattus norvegicus; experiment: Estrogenic activity in adult ovariectomized rat; assay type: functional, organism-based
[17] = species: Rattus norvegicus; experiment: Estrogenic activity in immature rat; assay type: functional, organism-based
[18] = tested on: Rattus norvegicus; experiment: Antifertility activity in 1 to 9 days pregnancy Charles River CD rat assessed as reduction in number of viable fetuses at 50 mg/kg, po; assay type: functional; in short: as §1

## O=c1c(-c2ccccc2)c1-c1ccccc1
[1]
  Activity: inactive

## CN1CCN([C@]23C(=O)C(c4ccccc4)=C(c4ccccc4)[C@H]2C2CCC3C2)CC1 (relative stereo)
[2]
  Activity: Active
[3]
  Activity: 75%

## O=C(/C(=C(\C1=CC2CCC1CC2)c1ccccc1)c1ccccc1)N1CCCCC1
[1]
  Activity: 0%

## O=C1C(c2ccc(Cl)cc2)=C(c2ccc(Cl)cc2)[C@H]2C3CCC(C3)[C@@]12N1CCCC1 (relative stereo)
[1]
  Activity: 0%

## COc1ccc(-c2c(-c3ccc(OC)cc3)c2=O)cc1
[1]
  Activity: inactive

## O=C1C(c2ccccc2)C(c2ccccc2)C2C3CCC(C3)[C@@]12N1CCCC1 (some centres not stated)
[1]
  Activity: 25%

## O=S1(=O)C(c2ccccc2)=C(c2ccccc2)C2C3CCC(C3)[C@]21N1CCCC1 (some centres not stated)
[1]
  Activity: 75%

## O=C1C(c2cccs2)=C(c2cccs2)C2C3CCC(C3)[C@@]12N1CCCCC1 (some centres not stated)
[1]
  Activity: 0%

## CN(C)[C@]12C(=O)C(c3ccccc3)=C(c3ccccc3)[C@H]1C1CCC2C1 (relative stereo)
[1]
  Activity: 0%

## COc1ccc(C2=C(c3ccc(OC)cc3)[C@H]3C4CCC(C4)[C@@]3(N3CCCC3)C2=O)cc1 (relative stereo)
[1]
  Activity: 0%

## O=C(/C(=C(\C=C1CCCCC1)c1ccccc1)c1ccccc1)N1CCCC1
[1]
  Activity: 0%

## O=C1C(c2ccccc2)=C(c2ccccc2)[C@H]2C3CCC(C3)[C@@]12N1CCCC1 (relative stereo)
[2]
  Activity: Active
[4]
  Activity: 0%
[1]
  Activity: 100%

## O=C1C(c2ccccc2)=C(c2ccccc2)C2CC3CCC(C3)[C@@]12N1CCCC1 (some centres not stated)
[1]
  Activity: 0%

## CC(C)=C/C(=C(\C(=O)N1CCCC1)c1ccccc1)c1ccccc1
[3]
  Activity: inactive
[1]
  Activity: 100%

## O=C(/C(=C(\C1=Cc2ccccc2CC1)c1ccccc1)c1ccccc1)N1CCCCC1
[1]
  Activity: 100%

## O=S1(=O)C(c2ccccc2)=C(c2ccccc2)C2C3CCC(C3)[C@]21N1CCCCC1 (some centres not stated)
[1]
  Activity: 100%

## O=C1C(c2ccccc2)=C(c2ccccc2)[C@H]2C3CCC(C3)[C@@]12N1CCCCC1 (relative stereo)
[5]
  Activity: inactive
[6]
  Activity: Active
[2]
  Activity: Active
[7]
  Activity: Active
[8]
  Activity: Active
[9]
  Activity: Non-toxic
[10]
  Activity: 25%
[4]
  Activity: 100%
[1]
  Activity: 100%
[11]
  Activity: Active
[12]
  Activity: inactive
[13]
  Activity: inactive
[14]
  Activity: Active
[15]
  Activity: Active
[16]
  Activity: Active
[17]
  Activity: Active

## O=C1C(c2ccccc2)=C(c2ccccc2)[C@H]2C3CCC(C3)[C@@]12N1CCOCC1 (relative stereo)
[1]
  Activity: 0%

## O=S1(=O)C(c2ccccc2)=C1c1ccccc1
[1]
  Activity: inactive

## O=C(/C(=C(\C1=CCCCc2ccccc21)c1ccccc1)c1ccccc1)N1CCCC1
[1]
  Activity: 0%

## O=S1(=O)C(c2ccc(Cl)cc2)=C1c1ccc(Cl)cc1
[1]
  Activity: inactive

## O=C(/C(=C(\C1=CC2CCC(C1)C2)c1ccccc1)c1ccccc1)N1CCCCC1 (configuration not stated)
[1]
  Activity: 0%

## O=C1C(c2ccccc2)=C(c2ccccc2)C2C3CCC(C3)C[C@@]12N1CCCCC1 (some centres not stated)
[2]
  Activity: Active
[1]
  Activity: 100%

## O=C1C(c2ccccc2)=C(c2ccccc2)C2CCc3ccccc3[C@@]12N1CCCC1 (some centres not stated)
[1]
  Activity: 50%

## O=C(/C(=C(\C=C1/CC=CCC1)c1ccccc1)c1ccccc1)N1CCCC1
[1]
  Activity: 0%

## C[C@@]12C(c3ccccc3)=C(c3ccccc3)C(=O)[C@]1(N1CCCC1)C1CCC2C1 (relative stereo)
[3]
  Activity: 0%

## O=C1C(c2ccccc2)=C(c2ccccc2)[C@H]2C3CCC(C3)[C@@]12N1CCCCCC1 (relative stereo)
[2]
  Activity: Active
[4]
  Activity: 0%
[1]
  Activity: 100%

## O=S1(=O)C(c2ccc(Cl)cc2)=C(c2ccc(Cl)cc2)C2C3CCC(C3)[C@]21N1CCCC1 (some centres not stated)
[1]
  Activity: 0%

## O=C1C(c2ccccc2)=C(c2ccccc2)C2C3CC(C4C=CCC43)[C@@]12N1CCCC1 (some centres not stated)
[1]
  Activity: 0%

## O=C(/C(=C(\C1=Cc2ccccc2CC1)c1ccccc1)c1ccccc1)N1CCCC1
[18]
  Activity: 100%
[3]
  Activity: inactive

## O=c1c(-c2ccc(Cl)cc2)c1-c1ccc(Cl)cc1
[1]
  Activity: inactive

## O=C1C(c2ccccc2)=C(c2ccccc2)C2C3CCC(CC3)[C@@]12N1CCCCC1 (some centres not stated)
[2]
  Activity: Active
[1]
  Activity: 100%

## O=C1C(c2ccc(Cl)cc2)=C(c2ccc(Cl)cc2)[C@H]2C3CCC(C3)[C@@]12N1CCCCC1 (relative stereo)
[1]
  Activity: 0%

## O=C(/C(=C(\C1=CCCc2ccccc21)c1ccccc1)c1ccccc1)N1CCCC1
[1]
  Activity: 0%

## O=C1C(c2ccccc2)=C(c2ccccc2)C2C3CC(C[C@]12N1CCCC1)c1ccccc13 (some centres not stated)
[2]
  Activity: Active
[4]
  Activity: 25%
[1]
  Activity: 100%

## CC1=C(/C(=C(\C(=O)N2CCCC2)c2ccccc2)c2ccccc2)C2CCC1C2 (configuration not stated)
[1]
  Activity: 0%
